Assay results gathered from unrelated publications.
Each line is one published result; the experiments were not run side by side.
MMP8: Neutrophil collagenase (MMP8, Homo sapiens, UniProt P22894)
CA2: Carbonic anhydrase 2 (CA2, Homo sapiens, UniProt P00918)

For CCN(CC)CCCC[C@H](NC(=O)[C@H](CC(C)C)NC(=O)[C@H](C)NC(=O)[C@H](Cc1ccccc1)NC(=O)c1ccc(C(C)(C)C)cc1)C(=O)N[C@@H](CO)C(=O)OC, the inhibition was 29% (Delta-type opioid receptor (OPRD1, Homo sapiens, UniProt P41143); ligand displacement; radioligand; 10 µM).
The inhibition of CC(C)=CCC[C@]1(C)C=Cc2c(O)c3c(c(CC=C(C)C)c2O1)O[C@]12C(=C[C@@H]4C[C@H]1C(C)(C)O[C@@]2(C/C=C(/C)C(=O)O)C4=O)C3=O is reported as 18% (N-lysine methyltransferase KMT5A (KMT5A, Homo sapiens, UniProt Q9NQR1); cell-free assay; 10 µM).
With COc1ccc(S(=O)(=O)N(CC(=O)NO)CC(C)C)cc1 the inhibition was 91% (MMP8; enzyme activity; inhibitor; 1 µM).
For C#Cc1n[nH]c2c(-c3cn([C@@H](C)c4ccccn4)c(=O)[nH]c3=O)cc(F)cc12, the inhibition was 5.1% (cAMP-dependent protein kinase catalytic subunit alpha (PRKACA, Homo sapiens, UniProt P17612); enzyme activity; inhibitor; 0.1 µM).
The inhibition of C[C@H](C(=O)N[C@H]1COc2ccccc2[C@@H]1S(C)(=O)=O)c1ccc(F)cc1 is reported as 8% (CA2; enzyme activity; inhibitor; 10 µM).
NC(CO)C(=O)N/N=C/c1ccc(O)c(O)c1 (stereo not shown) has an inhibition of 55.9% (Genome polyprotein, protease (Coxsackievirus B3, UniProt P03313); enzyme activity; inhibitor; FRET; 50 µM).
COCc1c(-c2cc3cc(C)cc(OC)c3s2)c2c(N)ncnn2c1CN1CCNC(=O)C1 gave an inhibition of 44% (CA2; enzyme activity; inhibitor; 10 µM).
CCOC(=O)c1ccc(OC(=O)CCCCCNC(=N)N)cc1 gave an inhibition of 7% (MMP8; enzyme activity; inhibitor; 10 µM).
Cc1ncc(C)n2nc(/C=C/c3nc(N4CCCC4)cc(N4CCOCC4)n3)nc12 gave an inhibition of -1% (5-hydroxytryptamine receptor 1D (Htr1d, Rattus norvegicus, UniProt P28565); ligand displacement; 10 µM).
Cn1cc(-c2cccc(N3CCc4c(sc5c4CC(C)(C)C5)C3=O)c2CO)cc(Nc2ccncn2)c1=O gave an inhibition of 16% (G protein-coupled receptor kinase 3 (GRK3, Homo sapiens, UniProt P35626); enzyme activity; inhibitor; 1 µM).
COc1ccc(S(=O)(=O)N2CCCCC2)cc1C gave an inhibition of under 30% (Androgen receptor (AR, Homo sapiens, UniProt P10275); ligand displacement; radioligand; 10 µM).
With Cn1cc(-c2cc(F)cc(N3CCn4c(cc5c4CCCC5)C3=O)c2CO)cc(Nc2ccc(N3CCN(C4COC4)CC3)cn2)c1=O the inhibition was -12% (Serine/threonine-protein kinase WNK2 (WNK2, Homo sapiens, UniProt Q9Y3S1); enzyme activity; inhibitor; 0.1 µM).
The inhibition of O=C(Nc1cccnn1)N1CCN([C@@H]2CCOc3cc(C(F)(F)F)ccc32)CC1 is reported as 3% (cGMP-dependent 3',5'-cyclic phosphodiesterase (PDE2A, Homo sapiens, UniProt O00408); enzyme activity; inhibitor; 20 µM).
